What was measured:
Format in all cases: functional
[1] = test system: HL-60(TB); experiment: Growth inhibition of human HL-60(TB) cells incubated for 48 hrs by sulforhodamine B assay; conditions: HL-60, 48 h; for CC50: read-out: LC50 (the source's name)
Procedure, shortened: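 NCI-60 five-dose screen at 0.01, 0.1, 1, 10 and 100 µM for 48 h, sulforhodamine B read-out. GI50 taken from log concentration versus % growth inhibition curves as the concentration giving 50% decrease in net cell growth.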

[2] = test system: RPMI-8226; experiment: Growth inhibition of human RPMI8226 cells incubated for 48 hrs by sulforhodamine B assay; conditions: RPMI-8226, 48 h; for CC50: read-out: LC50 (the source's name)
Procedure, shortened: (§1)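 NCI 60 human tumour cell line panel, five-dose study at 0.01, 0.1, 1, 10 and 100 µM, 48 h incubation. Sulforhodamine B protein-binding dye end point. GI50 (50% decrease in net cell growth), TGI (total growth inhibition) and LC50 (net 50% loss of initial cells) read from log concentration versus % growth inhibition curves.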

[3] = test system: A549; experiment: Growth inhibition of human A549/ATCC cells incubated for 48 hrs by sulforhodamine B assay; conditions: A549, 48 h; for CC50: read-out: LC50 (the source's name)
Procedure, shortened: (§2)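 NCI-60 five-dose screen at 0.01, 0.1, 1, 10 and 100 µM, 48 h incubation, sulforhodamine B end point. GI50 (50% decrease in net growth), TGI (total growth inhibition) and LC50 (net 50% loss of initial cells) taken from log concentration versus % growth inhibition curves.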

[4] = test system: EKVX; experiment: Growth inhibition of human EKVX cells incubated for 48 hrs by sulforhodamine B assay; conditions: for CC50: read-out: LC50 (the source's name); procedure, shortened: as §2
[5] = test system: NCI-H23; experiment: Growth inhibition of human NCI-H23 cells incubated for 48 hrs by sulforhodamine B assay; conditions: NCI-H23, 48 h; for CC50: read-out: LC50 (the source's name); procedure, shortened: as §2
[6] = test system: NCI-H322M; experiment: Growth inhibition of human NCI-H322M cells incubated for 48 hrs by sulforhodamine B assay; conditions: for CC50: read-out: LC50 (the source's name); procedure, shortened: as §2
[7] = test system: NCI-H522; experiment: Growth inhibition of human NCI-H522 cells incubated for 48 hrs by sulforhodamine B assay; conditions: NCI-H522, 48 h; for CC50: read-out: LC50 (the source's name); procedure, shortened: as §2
[8] = test system: HCC 2998; experiment: Growth inhibition of human HCC2998 cells incubated for 48 hrs by sulforhodamine B assay; conditions: HCC 2998, 48 h; for CC50: read-out: LC50 (the source's name); procedure, shortened: as §2
[9] = test system: HCT-15; experiment: Growth inhibition of human HCT15 cells incubated for 48 hrs by sulforhodamine B assay; conditions: HCT-15, 48 h; for CC50: read-out: LC50 (the source's name); procedure, shortened: as §2
[10] = test system: SF-539; experiment: Growth inhibition of human SF539 cells incubated for 48 hrs by sulforhodamine B assay; conditions: SF-539, 48 h; for CC50: read-out: LC50 (the source's name); procedure, shortened: as §1
[11] = test system: SNB-19; experiment: Growth inhibition of human SNB19 cells incubated for 48 hrs by sulforhodamine B assay; conditions: SNB-19, 48 h; for CC50: read-out: LC50 (the source's name); procedure, shortened: as §1
[12] = test system: LOX IMVI; experiment: Growth inhibition of human LOXIMVI cells incubated for 48 hrs by sulforhodamine B assay; conditions: for CC50: read-out: LC50 (the source's name); procedure, shortened: as §2
[13] = test system: SK-MEL-28; experiment: Growth inhibition of human SK-MEL-28 cells incubated for 48 hrs by sulforhodamine B assay; conditions: SK-MEL-28, 48 h; procedure, shortened: as §1
[14] = test system: UACC-62; experiment: Growth inhibition of human UACC62 cells incubated for 48 hrs by sulforhodamine B assay; conditions: UACC-62, 48 h; for CC50: read-out: LC50 (the source's name); procedure, shortened: as §1
[15] = test system: IGROV-1; experiment: Growth inhibition of human IGROV1 cells incubated for 48 hrs by sulforhodamine B assay; conditions: IGROV-1, 48 h; for CC50: read-out: LC50 (the source's name); procedure, shortened: as §2
[16] = test system: OVCAR-3; experiment: Growth inhibition of human OVCAR3 cells incubated for 48 hrs by sulforhodamine B assay; conditions: OVCAR-3, 48 h; for CC50: read-out: LC50 (the source's name); procedure, shortened: as §2
[17] = test system: OVCAR-8; experiment: Growth inhibition of human OVCAR8 cells incubated for 48 hrs by sulforhodamine B assay; conditions: OVCAR-8, 48 h; for CC50: read-out: LC50 (the source's name); procedure, shortened: as §2
[18] = test system: NCI/ADR-RES; experiment: Growth inhibition of human NCI/ADR-RES cells incubated for 48 hrs by sulforhodamine B assay; procedure, shortened: as §2
[19] = test system: SK-OV-3; experiment: Growth inhibition of human SKOV3 cells incubated for 48 hrs by sulforhodamine B assay; conditions: SK-OV-3, 48 h; for CC50: read-out: LC50 (the source's name); procedure, shortened: as §1
[20] = test system: 786-0; experiment: Growth inhibition of human 786-0 cells incubated for 48 hrs by sulforhodamine B assay; conditions: 786-0, 48 h; procedure, shortened: as §2
[21] = test system: SN12C; experiment: Growth inhibition of human SN12C cells incubated for 48 hrs by sulforhodamine B assay; conditions: for CC50: read-out: LC50 (the source's name); procedure, shortened: as §1
[22] = test system: UO-31; experiment: Growth inhibition of human UO31 cells incubated for 48 hrs by sulforhodamine B assay; conditions: UO-31, 48 h; procedure, shortened: as §1
[23] = test system: DU-145; experiment: Growth inhibition of human DU145 cells incubated for 48 hrs by sulforhodamine B assay; conditions: DU-145, 48 h; for CC50: read-out: LC50 (the source's name); procedure, shortened: as §2
[24] = test system: MCF7; experiment: Growth inhibition of human MCF7 cells incubated for 48 hrs by sulforhodamine B assay; conditions: MCF7, 48 h; for CC50: read-out: LC50 (the source's name); procedure, shortened: as §2
[25] = test system: MDA-MB-231; experiment: Growth inhibition of human MDA-MB-231 cells incubated for 48 hrs by sulforhodamine B assay; conditions: MDA-MB-231, 48 h; procedure, shortened: as §2
[26] = test system: MDA-MB-468; experiment: Growth inhibition of human MDA-MB-468 cells incubated for 48 hrs by sulforhodamine B assay; conditions: MDA-MB-468, 48 h; procedure, shortened: as §2
[27] = test system: SNB-19; experiment: Anticancer activity against human SNB19 cells assessed as cell growth at 10 uM after 48 hrs by sulforhodamine B assay relative to control; conditions: SNB-19, 48 h, read-out: Activity
Procedure, shortened: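 Single-dose NCI-60 panel screen: compound added at 10 µM and the culture incubated 48 h. The end point was read by protein staining with sulforhodamine B. The value is percent growth of treated cells relative to untreated control cells, reported as a mean graph across the panel.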

C=C1CC[C@@H]2[C@](C)(COC(C)=O)[C@H](OC(C)=O)CC[C@@]2(C)[C@H]1CC(Nc1ccc(S(=O)(=O)Nc2ncccn2)cc1)C1=CCOC1=O (some centres not stated)
GI50 [1]: 1.3 µM | TGI [1]: 3.64 µM | CC50 [1]: > 100 µM | GI50 [2]: 0.54 µM | TGI [2]: 3.12 µM | CC50 [2]: > 100 µM | GI50 [3]: 3.18 µM | TGI [3]: 9.98 µM | CC50 [3]: 34.6 µM | GI50 [4]: 8.18 µM | TGI [4]: 20.6 µM | CC50 [4]: 45.6 µM | GI50 [5]: 2.11 µM | TGI [5]: 5.38 µM | CC50 [5]: 26.7 µM | GI50 [6]: 3.12 µM | TGI [6]: 11.1 µM | CC50 [6]: 35.6 µM | GI50 [7]: 0.49 µM | TGI [7]: 2.07 µM | CC50 [7]: 6.45 µM | GI50 [8]: 2.1 µM | TGI [8]: 3.81 µM | CC50 [8]: 6.9 µM | GI50 [9]: 1.21 µM | TGI [9]: 3.32 µM | CC50 [9]: 9.15 µM | GI50 [10]: 1.5 µM | TGI [10]: 2.94 µM | CC50 [10]: 5.78 µM | GI50 [11]: 1.63 µM | TGI [11]: 3.76 µM | CC50 [11]: 8.65 µM | GI50 [12]: 0.89 µM | TGI [12]: 2.21 µM | CC50 [12]: 5.06 µM | GI50 [13]: 1.69 µM | LC50 (50% net cell kill) [13]: 6.2 µM | TGI [13]: 3.24 µM | GI50 [14]: 1.11 µM | TGI [14]: 2.56 µM | CC50 [14]: 5.91 µM | GI50 [15]: 2.04 µM | TGI [15]: 4.41 µM | CC50 [15]: 9.53 µM | GI50 [16]: 1.21 µM | TGI [16]: 2.54 µM | CC50 [16]: 5.31 µM | GI50 [17]: 1.48 µM | TGI [17]: 3.55 µM | CC50 [17]: 8.53 µM | GI50 [18]: 1.83 µM | LC50 (concentration giving net 50% loss of initial cells) [18]: > 100 µM | TGI [18]: 5.28 µM | GI50 [19]: 6.27 µM | TGI [19]: 18.3 µM | CC50 [19]: 42.8 µM | GI50 [20]: 1.77 µM | LC50 (concentration giving net 50% loss of initial cells) [20]: 6.51 µM | TGI [20]: 3.39 µM | GI50 [21]: 0.43 µM | TGI [21]: 1.96 µM | CC50 [21]: 5.82 µM | GI50 [22]: 1.51 µM | LC50 (concentration giving net 50% loss of initial cells) [22]: 5.85 µM | TGI [22]: 2.97 µM | GI50 [23]: 1.62 µM | TGI [23]: 3.07 µM | CC50 [23]: 5.83 µM | GI50 [24]: 1.07 µM | TGI [24]: 4.54 µM | CC50 [24]: > 100 µM | GI50 [25]: 1.95 µM | LC50 (concentration giving net 50% loss of initial cells) [25]: 7.91 µM | TGI [25]: 3.93 µM | GI50 [26]: 1.33 µM | TGI [26]: 3.57 µM | growth at 10 µM [27]: 36.7%

C=C1CC[C@@H]2[C@](C)(COC(C)=O)[C@H](OC(C)=O)CC[C@@]2(C)[C@H]1CC(Nc1ccc(S(=O)(=O)Nc2nccs2)cc1)C1=CCOC1=O (some centres not stated)
GI50 [1]: 3.01 µM | TGI [1]: 13.3 µM | CC50 [1]: > 100 µM | GI50 [2]: 2.49 µM | TGI [2]: 7.62 µM | CC50 [2]: > 100 µM | GI50 [3]: 3.67 µM | TGI [3]: 11.2 µM | CC50 [3]: 40.4 µM | GI50 [4]: 14 µM | TGI [4]: 27 µM | CC50 [4]: 52 µM | GI50 [5]: 10 µM | TGI [5]: 24.8 µM | CC50 [5]: 61.6 µM | GI50 [6]: 12 µM | TGI [6]: 24.9 µM | CC50 [6]: 51.6 µM | GI50 [7]: 1.72 µM | TGI [7]: 4.32 µM | CC50 [7]: 21.2 µM | GI50 [8]: 7.78 µM | TGI [8]: 21.3 µM | CC50 [8]: 50.3 µM | GI50 [9]: 1.73 µM | TGI [9]: 4.12 µM | CC50 [9]: 9.84 µM | GI50 [10]: 2.35 µM | TGI [10]: 6.31 µM | CC50 [10]: 23.5 µM | GI50 [11]: 4.36 µM | TGI [11]: 16.1 µM | CC50 [11]: 46 µM | GI50 [12]: 1.59 µM | TGI [12]: 3.31 µM | CC50 [12]: 6.92 µM | GI50 [13]: 3.95 µM | LC50 (50% net cell kill) [13]: 41.8 µM | TGI [13]: 15.1 µM | GI50 [14]: 1.76 µM | TGI [14]: 4.42 µM | CC50 [14]: 13.5 µM | GI50 [15]: 4.54 µM | TGI [15]: 17.1 µM | CC50 [15]: 47.5 µM | GI50 [16]: 1.88 µM | TGI [16]: 3.64 µM | CC50 [16]: 7.06 µM | GI50 [17]: 3.14 µM | TGI [17]: 10.8 µM | CC50 [17]: 47.7 µM | GI50 [18]: 2.97 µM | LC50 (concentration giving net 50% loss of initial cells) [18]: > 100 µM | TGI [18]: 12.7 µM | GI50 [19]: 14.4 µM | TGI [19]: 27.8 µM | CC50 [19]: 53.5 µM | GI50 [20]: 2.54 µM | LC50 (concentration giving net 50% loss of initial cells) [20]: 23.6 µM | TGI [20]: 6.74 µM | GI50 [21]: 1.87 µM | TGI [21]: 4.39 µM | CC50 [21]: 14.3 µM | GI50 [22]: 4.07 µM | LC50 (concentration giving net 50% loss of initial cells) [22]: 41.8 µM | TGI [22]: 16.1 µM | GI50 [23]: 4.47 µM | TGI [23]: 15.8 µM | CC50 [23]: 39.8 µM | GI50 [24]: 2.59 µM | TGI [24]: 13.6 µM | CC50 [24]: > 100 µM | GI50 [25]: 3.3 µM | LC50 (concentration giving net 50% loss of initial cells) [25]: 37.6 µM | TGI [25]: 8.25 µM | GI50 [26]: 1.83 µM | TGI [26]: 4.43 µM | CC50 ([26]; read-out: LC50 (the source's name)): 14.1 µM | growth at 10 µM [27]: 49.1%
